The values that follow come from PubChem BioAssay.

Unmarked numbers belong to inactive results. Results filed as inconclusive are left out. Active and inactive are the calls of the source.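 Rule for the calls, unless noted: active = inhibition over a set limit, the all-compound mean plus 3 SD, in both replicate runs; inconclusive = over that limit in just one replicate run; inactive = at or under that limit in both runs.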

Experiment [1] can be described thus: OD615 S. cerevisiae growth inhibition, permissive medium, pilot counter-assay, permissive growth control for S. cerevisiae lifespan shortening project (AID 705;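 active = growth inhibition above 25% in both replicates, a cutoff set 3 SD above the mean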). The note with it: OD615, 24 h, at 10 µM, active compounds read high. The essentials: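 System: Engineered DeaD yeast | Buffer or medium: SC raffinose/galactose permissive medium | Incubation: Cells pre-grown 4 h, then 24 h compound exposure, 30 °C humidified | Measured by: Absorbance (optical density) at 615 nm | Read-out: Reduction in yeast growth (OD615)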

The nature of experiment [2]: Restrictive medium S. cerevisiae growth inhibition, OD615, pilot screen of yeast lifespan reduction project, restrictive growth control (AID 706;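 active = growth inhibition above a set limit, 3 SD over mean compound inhibition, in both replicates, cut at about 43% in these data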;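 note: modified DeaD lifespan yeast strain shifted to restrictive glucose medium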). The note with it: OD615, 48 h, at 10 µM, active compounds read high. The essentials:
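Material: modified S. cerevisiae; Medium: glucose-based CSMM-D restrictive medium; Compound dosing: one concentration, 10 µM final, 0.25% DMSO; Incubation: 48 h compound exposure at 30 °C; Measured by: OD615.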

Experiment [3] is described as follows: viability gain of MRP-1-high H69AR cells under doxorubicin, pilot screen, MRP-1 activator project, CellTiter-Glo, duplicate (AID 807;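 active = viability increase at or above a cutoff of the median across tested compounds plus 3 SD, cut at about 8.5% in these data, passing the limit was not always enough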;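 note: compound pretreatment 18-22 h then 72 h combined with doxorubicin; 0% = doxorubicin alone and 100% = vehicle without doxorubicin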). The note with it: H69AR viability with doxorubicin, CellTiter-Glo luminescence; at 10 µM; active compounds read high. Background: ATP-based viability assays read luminescence as a measure of living cells.
Experiment [4] in a line: growth suppression of beta-catenin knockout HCT116, pilot screen, human colon tumor cells (AID 823;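 active = cell viability at or below a set limit in both duplicate runs, the limit being the all-compound median minus 4 SD, cut at about 23% in these data, passing the limit was not always enough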;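 note: 0% = wells killed by 20 µM Hyamine and 100% = untreated DMSO cell wells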). The following applies: CellTiter-Glo, 60 h, at 10 µM, active compounds read low.
Experiment [5] can be described thus: growth suppression of PTEN-deleted HCT116, pilot screen, cell-based, HCT116 clonal line, CellTiter-Glo (AID 824;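 active = viability at or below 27.92% in each of two runs, the all-compound median minus 4 SD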;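 note: 0% = 20 µM Hyamine control and 100% = vehicle cell control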). The note with it: 60 h, at 10 µM, active compounds read low.
Experiment [6] can be described thus: inhibitors of the yeast RAM network, pilot screen, dse1pr::URA3 reporter, 5-FOA selection (AID 869).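 Note: 0% = DMSO wells with no growth and 100% = 10 µM 1-NA-PP1 with full growth; RAM network block rescues cells from 5-FOA so hits raise OD615 growth.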 The following applies: S. cerevisiae dse1pr::URA3 5-FOA growth, OD615, 2 d; at 10 µM; active compounds read high; strain carries analog-sensitive mutant Cbk1 kinase.
Experiment [7] is described as follows: RAM signaling pathway blockade in yeast – S. cerevisiae, Pdr1DBD-CYC8 efflux-inhibited sensitized strain, primary screen (AID 1298;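 active = RAM network inhibition above 8.4% in each of two replicates, 3 SD over the compound average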;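 note: 0% = DMSO untreated cells without growth and 100% = 10 µM 1-NA-PP1 full growth; higher means more yeast growth rescued from 5-FOA killing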). The following applies: S. cerevisiae cbk1-as DSE1-URA3 strain, 5-FOA growth OD615, 2 d; at 50 µM; active compounds read high.

Turning to `c1ccc(N2CCN(c3nnnn3-c3ccccc3)CC2)cc1`, the growth inhibition is -10.6% in experiment [1] and 3.73% in experiment [2]. Further, the viability increase in experiment [3] is -0.01%. Besides, the viability – broadly, a read-out of living cells in per cent, often relative to untreated cells – in experiment [4] is 76%; in experiment [5], 75.7%. The inhibition (usually the drop in the measured response relative to a control, in per cent) in experiment [6] is 1.12%. In experiment [7], the RAM network inhibition was 9%.
As to `CCN1CCN(C(=O)c2cc3c(=O)oc4ccc(C)cc4c3s2)CC1`, the growth inhibition in experiment [1] was -12.6%; in experiment [2], -16.2%. Further, the viability increase in experiment [3] is -2.18%. For the same compound, the viability in experiment [4] is 102%; in experiment [5] it was 93.7%. Besides, in experiment [6], the inhibition is 0.905%. In addition, the RAM network inhibition in experiment [7] is 1.3%.
Take `Cc1csc(NC(=O)CSc2nnc(Cn3c(=O)sc4ccccc43)n2-c2ccccc2)n1`: the growth inhibition in experiment [1] was 0.38%; in experiment [2] it was 15.3%. For the same compound, the viability increase in experiment [3] was -1.37%. The viability was 96% in experiment [4] and 96.8% in experiment [5]. The inhibition in experiment [6] was 2.42%. In addition, the RAM network inhibition in experiment [7] was 6.99%.
For `Cc1cc(S(=O)(=O)N2CCN(Cc3ccccc3)CC2)c(C)s1`, the results for the growth inhibition in experiment [1] and in experiment [2] were -11.6% and 0.51%, respectively. In experiment [3], the viability increase was -1.58%. The values for the viability in experiment [4] and in experiment [5] were 77.1% and 81.1%, respectively. Besides, the inhibition in experiment [6] is 1.35%. The RAM network inhibition in experiment [7] is 4.48%.
Take `COc1ccc(OCC(=O)NC2CC(C)(C)NC(C)(C)C2)cc1`: the growth inhibition in experiment [1] was 4.15%; in experiment [2], 2.14%. The viability increase in experiment [3] was 1.31%. Further, the values for the viability in experiment [4] and in experiment [5] were 103% and 105%, respectively. Besides, in experiment [6], the inhibition is -0.405%. Also, the RAM network inhibition in experiment [7] is 3.43%.
Consider `C=CCn1c(C(C)NC(=O)C(C)(C)C)nc2ccccc21` (stereo unspecified), for which the growth inhibition in experiment [1] was -9.47%; in experiment [2], -11.3%. The viability increase in experiment [3] is 1.33%. In addition, the results for the viability in experiment [4] and in experiment [5] were 94.8% and 95.5%, respectively. The inhibition in experiment [6] was 1.41%. In addition, in experiment [7], the RAM network inhibition is 0.71%.
Consider `CC(C)c1nc(SCC(=O)Nc2ccc3c(c2)OCCO3)c2c(=O)n(C)c(=O)n(C)c2n1`, for which the growth inhibition in experiment [1] is 0.9%; in experiment [2], 4.21%. For the same compound, the viability increase in experiment [3] is -2.28%. Besides, the viability in experiment [4] was 85.4%; in experiment [5], 84.4%. Besides, the inhibition in experiment [6] was 3.59%. Further, the RAM network inhibition in experiment [7] is 5.72%.
For `CCOc1cc(C2NC(=O)NC(O)(C(F)(F)F)C2C(=O)c2ccc(Cl)cc2)ccc1O` (stereo unspecified), the figures for the growth inhibition in experiment [1] and in experiment [2] were -3.6% and -4.53%, respectively. Further, the viability increase in experiment [3] is -1.34%. Moreover, the viability in experiment [4] is 86.7%; in experiment [5], 94.3%. The inhibition in experiment [6] is 1.62%. Moreover, the RAM network inhibition in experiment [7] was -0.26%.
In the case of `CN1CCN(S(=O)(=O)c2ccc(-c3ccc(S(=O)(=O)N4CCN(C)CC4)cc3)cc2)CC1`, the growth inhibition in experiment [1] was -23.4%; in experiment [2] it was -19.1%. Also, in experiment [3], the viability increase is 0.84%. For the same compound, the results for the viability in experiment [4] and in experiment [5] were 96.5% and 96.2%, respectively. The inhibition in experiment [6] is 0.68%. Besides, in experiment [7], the RAM network inhibition is 0.57%.
As for `COc1ccccc1C1C=C(c2ccccc2)Nc2nnnn21` (stereo unspecified), the growth inhibition was -4.73% in experiment [1] and 4.88% in experiment [2]. The viability increase in experiment [3] is -0.25%. Moreover, the viability in experiment [4] is 72.2%; in experiment [5], 83.7%. Moreover, the inhibition in experiment [6] is 0.05%. In experiment [7], the RAM network inhibition is 5.5%.
Regarding `CC(=O)N1CCN(c2ccc(NCc3ccc(F)cc3)cc2)CC1`, the growth inhibition in experiment [1] was -7.68%; in experiment [2] it was 0.705%. Also, the viability increase in experiment [3] was -2.9%. Moreover, the viability in experiment [4] is 90.1%; in experiment [5], 83.1%. In experiment [6], the inhibition is 2.81%. In addition, in experiment [7], the RAM network inhibition is 2.34%.
For the compound `COc1ccc(S(=O)(=O)Cc2ccc(C(=O)N3CCN(C(=O)c4ccco4)CC3)o2)cc1`, the results for the growth inhibition in experiment [1] and in experiment [2] were 0.785% and 1.27%, respectively. Further, the viability increase in experiment [3] is -2.09%. The viability was 92.8% in experiment [4] and 100% in experiment [5]. In addition, the inhibition in experiment [6] is 2.06%. For the same compound, the RAM network inhibition in experiment [7] was 3.94%.
For `CC(C)N(Cc1ccccc1)C(=O)c1cnc2n(c1=O)CCS2`, the growth inhibition was -1.66% in experiment [1] and -28.5% in experiment [2]. Also, the viability increase in experiment [3] is -2.84%. The viability in experiment [4] is 105%; in experiment [5] it was 98.1%. The inhibition in experiment [6] was 1.28%. Further, the RAM network inhibition in experiment [7] is 1.59%.
`Cc1c(N=c2c(=O)c3ccccc3c2=O)c(=O)n(-c2ccccc2)n1C`: the figures for the growth inhibition in experiment [1] and in experiment [2] were -15.7% and -8.74%, respectively. The viability increase in experiment [3] was -4.43%. For the same compound, the viability in experiment [4] is 95.2%; in experiment [5], 95.3%. Also, the inhibition in experiment [6] was 4.17%. For the same compound, the RAM network inhibition in experiment [7] was 3.66%.
For `CCOC(=O)Nc1cc(C)c(Cl)cc1OC`, the growth inhibition in experiment [1] is -8.55%; in experiment [2], -0.98%. Moreover, the viability increase in experiment [3] is -2.98%. In addition, the viability in experiment [4] was 84.5%; in experiment [5] it was 75.7%. The inhibition in experiment [6] is 2.17%. For the same compound, the RAM network inhibition in experiment [7] was 5.3%.
As to `C=Cn1ccnc1P(=S)(c1ccc2c(c1)c1ccccc1n2CC)c1nccn1C=C`, the growth inhibition in experiment [1] was -10.3%; in experiment [2] it was -21.9%. Moreover, the viability increase in experiment [3] is -6.67%. Further, the figures for the viability in experiment [4] and in experiment [5] were 16.2% (active) and 13.8% (active), respectively. In addition, the inhibition in experiment [6] is 3.5%. The RAM network inhibition in experiment [7] was 6.54%.
Take `O=C(Cn1cnc2c(nnn2-c2cccc(Cl)c2)c1=O)N1CCOCC1`: the growth inhibition was -0.49% in experiment [1] and -4.46% in experiment [2]. Moreover, the viability increase in experiment [3] was -0.35%. The viability in experiment [4] is 92.5%; in experiment [5], 96.4%. The inhibition in experiment [6] was 1.79%. In addition, the RAM network inhibition in experiment [7] is 1.56%.
With `Cc1ccc2oc(=O)c3cnn(CC(=O)NCCCOC(C)C)c3c2c1`, the growth inhibition in experiment [1] was -9.03%; in experiment [2] it was -7.34%. Also, the viability increase in experiment [3] was -2.72%. Besides, the viability in experiment [4] was 106%; in experiment [5] it was 94.2%. For the same compound, the inhibition in experiment [6] is 1.87%. In addition, the RAM network inhibition in experiment [7] was 8.19%.
